Assays:
Mus musculus [1] = organism: Mus musculus; test: Ability to act as B-cell mitogens; assay type: functional; conditions: read-out: ED50 (the source's name)
How it was run: (§1)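 CBA/CaJ mouse spleen cells (1 × 10⁵/0.2 mL) exposed to graded compound concentrations, dissolved in water or DMSO and diluted in medium, for 24 h. [³H]thymidine then added for a further 24 h; incorporation by scintillation counting. ED50 and maximal response expressed relative to a concurrently run standard (loxoribine in most cases).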

Mus musculus [2] = organism: Mus musculus; test: Percent of maximum response was tested for its ability to act as B-cell mitogens (mitogenicity); assay type: functional; how it was run: as §1
Mus musculus [3] = organism: Mus musculus; test: Percent of maximum response was tested to augment the antibody response of B cells to sheep red blood cell challenge; assay type: functional
How it was run: (§2)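 CBA/CaJ spleen cells depleted of T cells with anti-T cell monoclonal antibody (1:1000, 30 min, 4 °C) then complement (37 °C, 45 min). Cultured ± 0.1% SRBC antigen in serum-containing medium with compound from zero to 10⁻³ M for 4 d. Plaque-forming cells counted in agarose with guinea pig complement. ED50 and maximal response relative to a concurrent standard.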

Mus musculus [4] = organism: Mus musculus; test: Augment antibody response of B cells to sheep red blood cell (SRBC) challenge (adjuvanticity); assay type: functional; conditions: read-out: ED50 (the source's name); how it was run: as §2
YAC-1 [5] = test: Stimulation of natural killer (NK) response in Yac-1 cell line (mouse, lymphoma); assay type: functional; conditions: read-out: ED50 (the source's name)
YAC-1 [6] = test: Percent of maximum response was tested for its ability to stimulate the natural killer response in murine in vitro cell assays; assay type: functional, Mus musculus
Mus musculus [7] = organism: Mus musculus; test: Effective dose for its ability to act as B-cell mitogens (mitogenicity); Neg indicates a response lower than vehicle control; assay type: functional; how it was run: as §1
Mus musculus [8] = organism: Mus musculus; test: Tested to augment the antibody response of B cells to sheep red blood cell (SRBC) challenge (adjuvanticity); Neg indicates a response lower than vehicle control; assay type: functional, cell-based; how it was run: as §2
YAC-1 [9] = test: Stimulation of natural killer (NK) response in Yac-1 cell line (mouse, lymphoma); Neg indicates a response lower than vehicle control; assay type: functional, cell-based

EC50 (Mus musculus [1]) [µM]	Compound	Max response (Mus musculus [2]) [%]	Max response (Mus musculus [3]) [%]	EC50 (Mus musculus [4]) [µM]	EC50 (YAC-1 [5]) [µM]	Max response (YAC-1 [6]) [%]	ED50 (Mus musculus [7])	ED50 (Mus musculus [8])	ED50 (YAC-1 [9])
295	C=CCn1c(=S)n(C2OC(COC(C)=O)[C@@H](OC(C)=O)[C@H]2OC(C)=O)c2nc(NC(C)=O)nc(O)c21 (some centres not stated)	134	60	7	5	77			
	C=CCn1c(=O)n([C@@H]2O[C@H](CO)[C@H]3OC(C)(CCC(=O)OCC)O[C@H]32)c2nc(N)nc(O)c21 (some centres not stated)	0	44	139	150	19	Negative		
37	C=CCn1c(=O)n([C@@H](CO)OC(CO)CO)c2nc(N)nc(O)c21	6	0					Negative	
	CC1OC(n2c(=O)n(C)c3c(O)nc(N)nc32)[C@H](O)[C@@H]1O (some centres not stated)		0					Negative	
13	C=CCn1c(=S)n(COCCO)c2nc(N)nc(O)c21	7	9	14	55	28			
	C=CCn1c(=O)n(CCc2ccc(OC)c(OC)c2)c2nc(N)nc(O)c21		0					Negative	
	C=CCn1c(=O)n(C2OC(CO[Si](c3ccccc3)(c3ccccc3)C(C)(C)C)[C@@H](O)[C@H]2O)c2nc(N)nc(O)c21 (some centres not stated)		33	18		15			Negative
	C=CCn1c(=S)n(C2OC(COC(=O)c3ccccc3)[C@H]3OC(C)(C)O[C@@H]23)c2nc(N)nc(O)c21 (some centres not stated)	0	77	47			Negative		
	N#Cc1cccc(Cn2c(=O)n(C3OC(CO)[C@@H](O)[C@H]3O)c3nc(N)nc(O)c32)c1 (some centres not stated)		16	3		11			Negative
	Nc1nc(O)c2c(n1)n(C1OC(CO)[C@@H](O)[C@H]1O)c(=O)n2Cc1ccc(Cl)cc1 (some centres not stated)		15	14	180	27			
	Nc1nc(O)c2c(n1)n(C1OC(CO)[C@@H](O)[C@H]1O)c(=O)n2Cc1ccc(OCc2ccccc2)cc1 (some centres not stated)		5	8		6			Negative
117	NC(=O)Cn1c(=O)n(C2OC(CO)[C@@H](O)[C@H]2O)c2nc(N)nc(O)c21 (some centres not stated)	72	32	190	90	42			
52	C=CCn1c(=O)n(CCCCO)c2nc(N)nc(O)c21	16	12					Negative	
	C=CCn1c(=O)n(C2CN(C(c3ccccc3)c3ccccc3)CC(CO)O2)c2nc(N)nc(O)c21 (configuration not stated)				12	46			
47	C=CCn1c(=O)n([C@@H]2O[C@H](CO)[C@H]3OC(=O)O[C@H]32)c2nc(N)nc(O)c21	97	50	3	20	90			
	Nc1nc(O)c2c(n1)n(C1OC(CO)[C@@H](O)[C@H]1O)c(=O)n2CC(=O)c1ccc(Cl)cc1 (some centres not stated)	0	23	1620			Negative		
	C=CCn1c(=O)n(C2OC(COC(=O)CCC)[C@@H](OC(=O)CCC)[C@H]2OC(=O)CCC)c2nc(NC(=O)CCC)nc(O)c21 (some centres not stated)		109	53		12			Negative
	C=CCn1c(=O)n([C@@H]2O[C@H](CO)[C@H]3OC(CCC)(CCC)O[C@H]32)c2nc(N)nc(O)c21	38	123	4	11	56			
	Nc1nc(O)c2c(n1)n(C1OC(CO)[C@@H](O)[C@H]1O)c(=O)n2CCN1CCCCC1 (some centres not stated)	0	0				Negative	Negative	
82	CCCn1c(=O)n(C2OC(COP(=O)([O-])[O-])[C@@H](O)[C@H]2O)c2nc(N)nc(O)c21.[Li+].[Li+] (some centres not stated)	57	76	15		15			Negative
	Nc1nc(O)c2c(n1)n(C1OC(CO)[C@@H](O)[C@H]1O)c(=O)n2Cc1ccc(Cl)c(Cl)c1 (some centres not stated)	0	55		110	15	Negative	Negative	

EC50 (Mus musculus [1]) [µM]	Compound	Max response (Mus musculus [2]) [%]	Max response (Mus musculus [3]) [%]	EC50 (Mus musculus [4]) [µM]	EC50 (YAC-1 [5]) [µM]	Max response (YAC-1 [6]) [%]	ED50 (Mus musculus [7])	ED50 (Mus musculus [8])	ED50 (YAC-1 [9])
11	C=CCn1c(=O)n(CCCC)c2nc(N)nc(O)c21	36	77	2	4	21			
	C=CCn1c(=O)n(C2CCC(CO)C2)c2nc(N)nc(O)c21 (configuration not stated)	0	26	226			Negative		
	Nc1nc(O)c2nc(S)n(COCCO)c2n1		0		3	26		Negative	
50	C=CCn1c(=S)n(C2OC(COC(C)=O)[C@H]3OC(C)(C)O[C@@H]23)c2nc(N)nc(O)c21 (some centres not stated)	20	141	50	30	30			
819	C=CCn1c(=O)n(C2OC(COC(=O)COC)[C@@H](OC(=O)COC)[C@H]2OC(=O)COC)c2nc(NC(=O)COC)nc(O)c21 (some centres not stated)	53	216	28	150	60			
233	C=CCn1c(=O)n(C2OC(CO)[C@@H](O)C2O)c2nc(N)nc(O)c21 (some centres not stated)	76	143	17	60	68			
	C=CCn1c(=O)n([C@@H]2O[C@H](CO)[C@H]3OC(C)(CCC(=O)O)O[C@H]32)c2nc(N)nc(O)c21 (some centres not stated)					0			Negative
45	C=CCn1c(=S)n([C@@H]2O[C@H](CO)[C@H]3OC(C)(C)O[C@H]32)c2nc(N)nc(O)c21	9	89	55	40	30			
	CCCCCCCCCCn1c(=O)n(C2OC(CO)[C@@H](O)[C@H]2O)c2nc(N)nc(O)c21 (some centres not stated)	0	0				Negative	Negative	
272	C=CCn1c(=O)n([C@H]2CO[C@@H](CO)C2)c2nc(N)nc(O)c21	16	10	83		0			Negative
	C=CCn1c(=S)n(C2OC(CO)[C@@H](O)C(O)[C@H]2O)c2nc(N)nc(O)c21 (some centres not stated)		5	1		3			Negative
	Nc1nc(O)c2nc3n(c2n1)COCCO3		0			6		Negative	Negative
80	CCCn1c(=O)n(C2CCC(COC(C)=O)O2)c2nc(NC(C)=O)nc(O)c21 (configuration not stated)	11	100	154		0			Negative
120	Cn1c(=O)n(C2OC(CO)[C@@H](O)[C@H]2O)c2nc(N)nc(O)c21 (some centres not stated)	100	99	10	56	72			
	Nc1nc(O)c2c(n1)n(C1OC(CO)[C@@H](O)[C@H]1O)c(=O)n2CCCl (some centres not stated)		101	4	19	83			
34	C=CCn1c(=S)n(C2OC(COC(C)=O)[C@@H](OC(C)=O)[C@H]2OC(C)=O)c2nc(N)nc(O)c21 (some centres not stated)	96	141	5					
	C=CCn1c(=O)n(C2OC(CO[Si](C)(C)C(C)(C)C)[C@@H](O)[C@H]2O)c2nc(N)nc(O)c21 (some centres not stated)		5	1		6			Negative
52	CCCn1c(=O)n(C2CCC(CO)O2)c2nc(N)nc(O)c21 (configuration not stated)	84	118	6	14	102			
	N#Cc1ccc(Cn2c(=O)n(C3OC(CO)[C@@H](O)[C@H]3O)c3nc(N)nc(O)c32)cc1 (some centres not stated)		50	15		0			Negative
	C=CCN1C(=C(C(=O)OCC)C(=O)OCC)N([C@H]2OC(CO)[C@H]3OC(C)(C)O[C@H]32)c2nc(N)nc(O)c21 (some centres not stated)		0					Negative	
